These results are taken from ChEMBL document CHEMBL1151761, “Radiohalogenated prostate-specific membrane antigen (PSMA)-based ureas as imaging agents for prostate cancer” (J Med Chem, 2008).

Common to all, as to assay type: ADME, organism-based
The nature of data set [1]: Ratio of drug level in PC3 PIP tumor to PC3 flu tumor of human PSMA expressing PC3 PIP and PSMA deficient human PC3 flu cells xenografted SCID mouse at 2 uCi, iv after 60 mins. The following applies: in vivo, 1 h. The gist of the method: (§1)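 Male SCID mice carried subcutaneous PSMA+ PC-3 PIP (left shoulder) and PC-3 flu (right shoulder) xenografts, 1-5 × 10^6 cells in HBSS, and were used at 3-5 mm tumor diameter. Tail-vein injection of 2 µCi radioligand; four mice per time point, killed by cervical dislocation. %ID/g from a standard dilution of the dose, decay-corrected, mean ± SD; PIP tumor:organ ratios.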
On the technique in general: In xenograft studies the graft and the host belong to different species.

Data set [2] in a line: Biodistribution in PC3 PIP tumor of PSMA expressing human PC3 PIP and PSMA deficient human PC3 flu cells xenografted SCID mouse at 2 uCi, iv after 30 mins. The conditions noted are these: in vivo, 0.5 h. The gist of the method:
as §1

Another data set has as its system Heart. In words: Biodistribution in heart of PSMA expressing human PC3 PIP and PSMA deficient human PC3 flu cells xenografted SCID mouse at 2 uCi, iv after 60 mins. The following applies: in vivo, 1 h.
The test system of a further data set is Urinary bladder. In words: Biodistribution in bladder of PSMA expressing human PC3 PIP and PSMA deficient human PC3 flu cells xenografted SCID mouse at 2 uCi, iv after 60 mins. The following applies: in vivo, 1 h.
The next data set has as its system Spleen. As to the kind of experiment: Biodistribution in spleen of PSMA expressing human PC3 PIP and PSMA deficient human PC3 flu cells xenografted SCID mouse at 2 uCi, iv after 2 hrs. The following applies: in vivo.
For the next data set, the system named is Liver. As to the kind of experiment: Biodistribution in liver of PSMA expressing human PC3 PIP and PSMA deficient human PC3 flu cells xenografted SCID mouse at 2 uCi, iv after 5 hrs. The following applies: in vivo.
The test system of another data set is Muscle tissue. In words: Biodistribution in muscle of PSMA expressing human PC3 PIP and PSMA deficient human PC3 flu cells xenografted SCID mouse at 2 uCi, iv after 5 hrs. The conditions noted are these: in vivo.
The nature of data set [3]: Biodistribution in small intestine of PSMA expressing human PC3 PIP and PSMA deficient human PC3 flu cells xenografted SCID mouse at 2 uCi, iv after 5 hrs. The following applies: in vivo. Summed up:
as §1

Data set [4] can be described thus: Biodistribution in large intestine of PSMA expressing human PC3 PIP and PSMA deficient human PC3 flu cells xenografted SCID mouse at 2 uCi, iv after 5 hrs. The following applies: in vivo. The gist of the method:
as §1

Data set [5] is described as follows: Ratio of drug level in tumor to pancreas of human PSMA expressing PC3 PIP and PSMA deficient human PC3 flu cells xenografted SCID mouse at 2 uCi, iv after 30 mins. The conditions noted are these: in vivo, 0.5 h. The gist of the method:
as §1

A short description of data set [6]: Ratio of drug level in tumor to kidney of human PSMA expressing PC3 PIP and PSMA deficient human PC3 flu cells xenografted SCID mouse at 2 uCi, iv after 30 mins. The following applies: in vivo, 0.5 h. Summed up:
as §1

A short description of data set [7]: Ratio of drug level in tumor to large intestine of human PSMA expressing PC3 PIP and PSMA deficient human PC3 flu cells xenografted SCID mouse at 2 uCi, iv after 30 mins. The following applies: in vivo, 0.5 h. Summed up:
as §1

Data set [8] is described as follows: Ratio of drug level in tumor to bladder of human PSMA expressing PC3 PIP and PSMA deficient human PC3 flu cells xenografted SCID mouse at 2 uCi, iv after 30 mins. The following applies: in vivo, 0.5 h. Summed up:
as §1

A short description of data set [9]: Ratio of drug level in tumor to heart of human PSMA expressing PC3 PIP and PSMA deficient human PC3 flu cells xenografted SCID mouse at 2 uCi, iv after 60 mins. The conditions noted are these: in vivo, 1 h. The gist of the method:
as §1

Data set [10] is described as follows: Ratio of drug level in tumor to liver of human PSMA expressing PC3 PIP and PSMA deficient human PC3 flu cells xenografted SCID mouse at 2 uCi, iv after 60 mins. The following applies: in vivo, 1 h. Summed up: as §1
Data set [11] in a line: Ratio of drug level in tumor to small intestine of human PSMA expressing PC3 PIP and PSMA deficient human PC3 flu cells xenografted SCID mouse at 2 uCi, iv after 60 mins. The following applies: in vivo, 1 h. The gist of the method: (§2)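 Male SCID mice carried subcutaneous xenografts: PSMA+ PC-3 PIP behind the left shoulder and PSMA− PC-3 flu behind the right, 1–5 × 10^6 cells in HBSS. Mice were used at 3–5 mm tumor diameter. 2 μCi was given by tail vein, and 4 mice per time point were killed by cervical dislocation. %ID/g came from a standard dilution of the dose, decay-corrected. Ratio is PIP tumor %ID/g to organ %ID/g.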

Data set [12] in a line: Ratio of drug level in tumor to lung of human PSMA expressing PC3 PIP and PSMA deficient human PC3 flu cells xenografted SCID mouse at 2 uCi, iv after 2 hrs. The conditions noted are these: in vivo. The gist of the method: as §1
Data set [13] in a line: Ratio of drug level in tumor to large intestine of human PSMA expressing PC3 PIP and PSMA deficient human PC3 flu cells xenografted SCID mouse at 2 uCi, iv after 2 hrs. The conditions noted are these: in vivo. Summed up:
as §1

Data set [14] can be described thus: Ratio of drug level in tumor to heart of human PSMA expressing PC3 PIP and PSMA deficient human PC3 flu cells xenografted SCID mouse at 2 uCi, iv after 30 mins. The conditions noted are these: in vivo, 0.5 h. Summed up:
as §1

The nature of data set [15]: Ratio of drug level in tumor to lung of human PSMA expressing PC3 PIP and PSMA deficient human PC3 flu cells xenografted SCID mouse at 2 uCi, iv after 30 mins. The conditions noted are these: in vivo, 0.5 h. Summed up:
as §1

A short description of data set [16]: Ratio of drug level in tumor to pancreas of human PSMA expressing PC3 PIP and PSMA deficient human PC3 flu cells xenografted SCID mouse at 2 uCi, iv after 5 hrs. The following applies: in vivo. Summed up: as §2

For the compound `O=C(O)CC[C@H](NC(=O)N[C@@H](CCCCNC(=O)c1ccc([18F])cc1)C(=O)O)C(=O)O`, the Ratio in data set [1] is listed as 21; in data set [5], 11; in data set [6], 0.1; in data set [7], 7; in data set [8], 1; in [9] it was 35. The Ratio in data set [10] stood at 1; in data set [11], 11; in data set [12] it was 4; in data set [13] it was 19; in [14], 11; in [15], 5. The Ratio in [16] came out at 70. Further, the Drug uptake in data set [2] was found to be 8.6 % ID/g; in the data set with Heart it was 0.2 % ID/g; in the data set with Urinary bladder, 17 % ID/g; with Spleen, 4.4 % ID/g; in the data set with Liver it was 1 % ID/g; with Muscle tissue, 0.1 % ID/g. In addition, the figures for the Drug uptake in [3] and in data set [4] were 0.1 % ID/g and 0.6 % ID/g, respectively.
